Calls of active or inactive are those of the source. The calls are words filed in the database; no cut-off is given here.

The target of test [1] is T1, Vancomycin/teicoplanin A-type resistance protein VanA (Enterococcus faecium) (UniProt P25051).
T1 sequence (whole entry): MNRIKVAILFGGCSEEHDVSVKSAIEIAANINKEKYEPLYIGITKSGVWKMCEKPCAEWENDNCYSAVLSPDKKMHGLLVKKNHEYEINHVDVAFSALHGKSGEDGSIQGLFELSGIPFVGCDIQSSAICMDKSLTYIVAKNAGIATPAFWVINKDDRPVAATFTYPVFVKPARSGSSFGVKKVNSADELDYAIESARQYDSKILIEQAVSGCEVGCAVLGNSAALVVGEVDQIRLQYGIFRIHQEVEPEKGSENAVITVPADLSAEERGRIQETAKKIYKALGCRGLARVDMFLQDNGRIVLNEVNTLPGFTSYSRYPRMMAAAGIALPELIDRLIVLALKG
Put plainly: Inhibition of Enterococcus faecium VanA at 500 uM by pyruvate kinase/lactate dehydrogenase coupled assay. In a few lines:
(§1)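 VanA measured by NADH depletion at 340 nm via PK/LDH coupling, 37 °C. Buffer 100 mM Hepes pH 7.5, 10 mM MgCl2, 10 mM KCl, 10% (v/v) DMSO ± compound; 2 mM PEP, 0.2 mM ATP, PK, LDH, NADH; substrates 8 mM D-Ala and 1.78 mM D-Lac; started by adding VanA.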

Test [2] deals with T2, Vancomycin/teicoplanin A-type resistance protein VanA (Enterococcus faecium, UniProt P25051).
T2 sequence (P25051 whole entry): T1 sequence (whole entry)
Put plainly: Inhibition of Enterococcus faecium VanA by pyruvate kinase/lactate dehydrogenase coupled assay. Put shortly: as §1

Test [3] concerns Escherichia coli. Briefly: Inhibition of Escherichia coli […] at 500 uM by pyruvate kinase/lactate dehydrogenase coupled assay.
A short description of test [4]: Inhibition of Escherichia coli […] by pyruvate kinase/lactate dehydrogenase coupled assay.
In test [5] the target is T1, Vancomycin/teicoplanin A-type resistance protein VanA (Enterococcus faecium). Put plainly: Inhibition of Enterococcus faecium VanA at 10 mM by pyruvate kinase/lactate dehydrogenase coupled assay. Put shortly:
as §1

In test [6] the test system is Escherichia coli. Briefly: Inhibition of Escherichia coli […] at 10 mM by pyruvate kinase/lactate dehydrogenase coupled assay.

Consider `COc1ccc(S(=O)(=O)NCC(CN2CCOCC2)OP(=O)(O)O)cc1` (stereo unspecified), for which the inhibition in test [1] and in test [3] was 83% throughout. Further, the half-inhibitory concentration (IC50) (in general, the point on the concentration scale where inhibition reaches its midpoint) in test [2] stood at 224 µM; in test [4], 110 µM.

In the case of `O=P(O)(Oc1ccccc1)OC(CNS(=O)(=O)c1ccc(F)cc1)CN1CCOCC1` (stereo unspecified), the inhibition (commonly the change of the read-out against control, counted positive when it falls) in test [1] was found to be 65%. Further, the inhibition result in test [3] was “inactive”.

For `O=P(O)(O)OC(CNS(=O)(=O)c1ccc(F)cc1)CN1CCOCC1` (stereo unspecified), the inhibition in test [1] amounted to 75%; in test [3], 77%. In addition, the 50% inhibitory concentration (IC50) worked out at 290 µM in test [2] and 136 µM in test [4].

`COc1ccc(S(=O)(=O)NCC(O)CN2CCOCC2)cc1` (stereo unspecified): the outcome in test [5] and in test [6] was inactive.

Regarding `O=S(=O)(NCC(O)CN1CCOCC1)c1ccc(F)cc1` (stereo unspecified), the result in test [5] and in test [6] was inactive.

Regarding `COc1ccc(S(=O)(=O)NCC(CN2CCOCC2)OP(=O)(O)Oc2ccccc2)cc1` (stereo unspecified), the inhibition result in test [1] and in test [3] was “inactive” each time.

Source of the values: ChEMBL document CHEMBL1153269, “Design and synthesis of new hydroxyethylamines as inhibitors of D-alanyl-D-lactate ligase (VanA) and D-alanyl-D-alanine ligase (DdlB)” (Bioorg Med Chem Lett, 2009).
